The source made the active and inactive calls. The calls are words filed in the database; no cut-off is given here.
Assays:
[1] = molecular target: T1, NUAK family SNF1-like kinase 1 (Homo sapiens) (UniProt O60285); assay: Inhibition of NUAK1 (unknown origin) at 10 uM using CHKtide as substrate in presence of ATP measured after 60 mins by ADP-Glo assay
T1 sequence (whole entry): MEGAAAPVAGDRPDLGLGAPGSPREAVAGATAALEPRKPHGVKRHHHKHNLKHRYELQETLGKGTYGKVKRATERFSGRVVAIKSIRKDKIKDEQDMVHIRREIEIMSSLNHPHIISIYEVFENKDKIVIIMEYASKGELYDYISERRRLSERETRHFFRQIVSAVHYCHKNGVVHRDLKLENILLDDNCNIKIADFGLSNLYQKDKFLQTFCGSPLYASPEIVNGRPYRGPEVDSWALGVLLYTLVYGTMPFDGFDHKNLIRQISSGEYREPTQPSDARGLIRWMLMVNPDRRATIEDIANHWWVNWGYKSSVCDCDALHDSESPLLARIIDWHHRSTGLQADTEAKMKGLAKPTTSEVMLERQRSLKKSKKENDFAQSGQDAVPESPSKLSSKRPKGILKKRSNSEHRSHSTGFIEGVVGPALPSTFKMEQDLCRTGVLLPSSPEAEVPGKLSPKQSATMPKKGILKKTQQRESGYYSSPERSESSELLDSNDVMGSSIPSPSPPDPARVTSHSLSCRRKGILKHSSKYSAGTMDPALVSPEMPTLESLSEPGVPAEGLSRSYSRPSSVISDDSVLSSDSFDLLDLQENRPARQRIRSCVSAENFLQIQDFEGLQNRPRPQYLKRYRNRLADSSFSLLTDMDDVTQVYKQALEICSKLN

HCT-116 [2] = assay: Inhibition of colony formation in human HCT-116 cells measured after 14 days by crystal violet staining based microcopic analysis; type: functional, cell-based; conditions: dose 0.5-2 µM, time 14.0 day
Outline: (§1)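 Clonogenic assay with 14-day exposure to a range of compound concentrations; colonies stained with crystal violet and imaged by microscopy; compared with untreated cells.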

SW480 [3] = assay: Inhibition of colony formation in human SW480 cells measured after 14 days by crystal violet staining based microcopic analysis; type: functional, cell-based; conditions: dose 0.5-2 µM, time 14.0 day; outline: as §1
U2OS [4] = assay: Antiproliferative activity against human U2OS cells at 2.5 to 10 uM measured after 48 hrs by EdU staining based assay; type: functional, cell-based; conditions: dose 2.5-10 µM
Outline: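 Cells exposed to a range of compound concentrations for 48 h, then EdU click-chemistry staining with DAPI counterstain. Confocal high-content imaging; DAPI-positive nuclei counted as total and EdU-positive as proliferating.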

U2OS [5] = assay: Induction of cell cycle arrest in human U2OS cells assessed as increase in accumulation at G2/M phase at 10 uM measured after 48 hrs by PI/RNaseA staining based flow cytometry assay; type: functional
U2OS [6] = assay: Induction of cell cycle arrest in human U2OS cells assessed as reduction in accumulation at G1 phase at 10 uM measured after 48 hrs by PI/RNaseA staining based flow cytometry assay; type: functional
U2OS [7] = assay: Induction of cell cycle arrest in human U2OS cells assessed as reduction in accumulation at S phase at 10 uM measured after 48 hrs by PI/RNaseA staining based flow cytometry assay; type: functional
HCT-116 [8] = assay: Induction of cell cycle arrest in human HCT-116 cells assessed as reduction in accumulation at S phase at 10 uM measured after 48 hrs by PI/RNaseA staining based flow cytometry assay; type: functional
SW480 [9] = assay: Induction of cell cycle arrest in human SW480 cells assessed as increase in accumulation at G2/M phase at 10 uM measured after 48 hrs by PI/RNaseaA staining based flow cytometry assay; type: functional
SW480 [10] = assay: Induction of cell cycle arrest in human SW480 cells assessed as reduction in accumulation at G1 phase at 10 uM measured after 48 hrs by PI/RNaseaA staining based flow cytometry assay; type: functional
U2OS [11] = assay: Induction of ROS generation in human U2OS cells at 10 uM measured after 48 hrs by DCFH-DA staining based flow cytometry method; type: functional, cell-based
Outline: (§2)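 Cells treated at 10 μM for 48 h, ROS measured by flow cytometry. Fluorescence intensity expressed relative to vehicle-treated controls; mean ± SEM from 3 independent experiments.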

HCT-116 [12] = assay: Induction of ROS generation in human HCT-116 cells at 10 uM measured after 48 hrs by DCFH-DA staining based flow cytometry method; type: functional, cell-based; outline: as §2
U2OS [13] = assay: Induction of apoptosis in human U2OS cells assessed as late apoptotic cells at 10 uM measured after 48 hrs by Annexin V-FITC/PI staining based flow cytometry method (reference value: 1.3%); type: functional
HCT-116 [14] = assay: Induction of apoptosis in human HCT-116 cells assessed as early apoptotic cells at 10 uM measured after 48 hrs by Annexin V-FITC/PI staining based flow cytometry method (reference value: 0.8%); type: functional
HCT-116 [15] = assay: Induction of apoptosis in human HCT-116 cells assessed as necrotic cells at 10 uM measured after 48 hrs by Annexin V-FITC/PI staining based flow cytometry method (reference value: 2.2%); type: functional
SW480 [16] = assay: Induction of apoptosis in human SW480 cells assessed as early apoptotic cells at 10 uM measured after 48 hrs by Annexin V-FITC/PI staining based flow cytometry method (reference value: 2.6%); type: functional
[17] = Toxicity against BALB/c-nu/nu mouse xenografted with human SW480 cells assessed as body weight at 10 to 20 mg/kg, ip administered every 2 days for 18 days; type: organism-based; conditions: in vivo, 432 h, dose 10-20 mg/kg, time 18 day
Outline: (§3)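 SW480 xenografts in nude mice, randomized at 100 mm3 tumour volume into four groups of six. Dosed ip at 10 or 20 mg/kg every two days for 18 days, with vehicle group. Tumour volume and body weight recorded every two days; tumours weighed at end; means ± SD (n = 6).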

SW480 [18] = assay: Antitumour activity against human SW480 cells xenografted in Balb/c-nu/nu mouse assessed as reduction in Ki67 expression in tumor at 10 mg/kg, ip administered every 2 days for 18 days by immunohistochemical assay; type: functional, organism-based; conditions: time 18.0 day
Outline: (§4)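 SW480 xenografts in nude mice (n = 6 per group) treated ip every two days for 18 days. Excised tumours sectioned for HE and Ki67 staining, examined at ×400.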

SW480 [19] = assay: Antitumour activity against human SW480 cells xenografted in Balb/c-nu/nu mouse assessed as reduction in Ki67 expression in tumor at 20 mg/kg, ip administered every 2 days for 18 days by immunohistochemical assay; type: functional, organism-based; conditions: time 18.0 day; outline: as §4
SW480 [20] = assay: Antitumour activity against human SW480 cells xenografted in Balb/c-nu/nu mouse assessed as reduction in tumor weight at 10 to 20 mg/kg, ip administered every 2 days for 18 days; type: functional, organism-based; conditions: dose 10-20 mg/kg, time 18.0 day; outline: as §3
[21] = Toxicity against BALB/c-nu/nu mouse xenografted with human SW480 cells assessed as morphological changes in spleen at 10 to 20 mg/kg, ip administered every 2 days for 18 days by H and E staining based analysis; type: organism-based; conditions: in vivo, 432 h, dose 10-20 mg/kg, time 18 day
Outline: (§5)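 After 18 days of ip dosing every two days in SW480-xenografted nude mice, heart, liver, spleen, lung and kidney harvested, sectioned, HE-stained, examined at ×400.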

[22] = Toxicity against BALB/c-nu/nu mouse xenografted with human SW480 cells assessed as morphological changes in kidney at 10 to 20 mg/kg, ip administered every 2 days for 18 days by H and E staining based analysis; type: organism-based; conditions: in vivo, 432 h, dose 10-20 mg/kg, time 18 day; outline: as §5

Q: What does the source list for `CCC(=O)Nc1cccc(Oc2nc(Nc3ccc(N4CCN(C)CC4)cc3)ncc2Cl)c1`?
A: inhibition [1]: 92.9%; inhibition (HCT-116 [2]): Dose-Dependent Effect; inhibition (SW480 [3]): Dose-Dependent Effect; Activity (U2OS [4]): Active; Activity (U2OS [5]): Active; Activity (U2OS [6]): Active; Activity (U2OS [7]): Active; Activity (HCT-116 [8]): Active; Activity (SW480 [9]): Active; Activity (SW480 [10]): Active; Activity (U2OS [11]): Active; Activity (HCT-116 [12]): Active; Activity (U2OS [13]): 4.8%; Activity (HCT-116 [14]): 3.9%; Activity (HCT-116 [15]): 4.1%; Activity (SW480 [16]): 16.2%; Activity [17]: Non-Toxic; Activity (SW480 [18]): Active; Activity (SW480 [19]): Active; Activity (SW480 [20]): Active; Activity [21]: Non-Toxic; Activity [22]: Non-Toxic

Source: ChEMBL document CHEMBL4813921, “Optimization of WZ4003 as NUAK inhibitors against human colorectal cancer” (Eur J Med Chem, 2021)
